Experimental data: ChEMBL document CHEMBL1145495, “Polyamine effects on antibiotic susceptibility in bacteria” (2007)
Values after ≈ are worked out from the molar mass of the structure shown.

How the values were obtained:
[1] = tested on: Staphylococcus aureus; experiment: Antibacterial activity against Staphylococcus aureus ATCC 3556 after 14 to 16 hrs by broth dilution method; format: functional
[2] = tested on: Staphylococcus aureus; experiment: Antibacterial activity against Staphylococcus aureus N315 after 14 to 16 hrs by broth dilution method; format: functional
Procedure, shortened: (§1)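 CLSI broth dilution in cation-adjusted Mueller-Hinton broth with serial twofold dilutions, with or without spermine or spermidine added. Overnight cultures were diluted in saline to OD600 0.1–0.12, and about 10^5 CFU were inoculated. Incubation was 14–16 h at 37°C. MIC was confirmed in three independent experiments. E. coli acrA mutants were tested with 1 mM spermine; P. aeruginosa isolates with 1 mM spermine or 20 mM spermidine.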

[3] = tested on: Staphylococcus aureus; experiment: Antibacterial activity against Staphylococcus aureus Mu50 after 14 to 16 hrs by broth dilution method; format: functional
[4] = tested on: Salmonella typhimurium; experiment: Antibacterial activity against Salmonella enterica serovar Typhimurium LT2 after 14 to 16 hrs by broth dilution method; format: functional, Salmonella enterica subsp. enterica serovar Typhimurium
[5] = tested on: Escherichia coli; experiment: Antibacterial activity against Escherichia coli K10 after 14 to 16 hrs by broth dilution method; format: functional
[6] = tested on: Escherichia coli; experiment: Antibacterial activity against Escherichia coli K12 after 14 to 16 hrs by broth dilution method; format: functional
[7] = tested on: Escherichia coli; experiment: Antibacterial activity against Escherichia coli C921-61 after 14 to 16 hrs by broth dilution method; format: functional
[8] = tested on: Pseudomonas aeruginosa; experiment: Antibacterial activity against Pseudomonas aeruginosa DK101 containing pAU48 expressing oprD after 14 to 16 hrs by broth dilution method; format: functional
[9] = tested on: Pseudomonas aeruginosa; experiment: Antibacterial activity against streptomycin and gentamycin-resistant Pseudomonas aeruginosa DK101 containing oprD mutant after 14 to 16 hrs by broth dilution method; format: functional; procedure, shortened: as §1
[10] = tested on: Pseudomonas aeruginosa; experiment: Antibacterial activity against streptomycin-resistant Pseudomonas aeruginosa DK100 after 14 to 16 hrs by broth dilution method; format: functional; procedure, shortened: as §1
[11] = tested on: Pseudomonas aeruginosa; experiment: Antibacterial activity against Pseudomonas aeruginosa T6268 after 14 to 16 hrs by broth dilution method; format: functional
[12] = tested on: Pseudomonas aeruginosa; experiment: Antibacterial activity against Pseudomonas aeruginosa PAO1 after 14 to 16 hrs by broth dilution method; format: functional
[13] = tested on: Pseudomonas aeruginosa; experiment: Antibacterial activity against Pseudomonas aeruginosa M38100B after 14 to 16 hrs by broth dilution method; format: functional
[14] = tested on: Pseudomonas aeruginosa; experiment: Antibacterial activity against Pseudomonas aeruginosa M37310 after 14 to 16 hrs by broth dilution method; format: functional
[15] = tested on: Pseudomonas aeruginosa; experiment: Antibacterial activity against Pseudomonas aeruginosa T2095 after 14 to 16 hrs by broth dilution method; format: functional
[16] = tested on: Pseudomonas aeruginosa; experiment: Antibacterial activity against Pseudomonas aeruginosa F66336 after 14 to 16 hrs by broth dilution method; format: functional
[17] = tested on: Pseudomonas aeruginosa; experiment: Antibacterial activity against Pseudomonas aeruginosa T15464 after 14 to 16 hrs by broth dilution method; format: functional; procedure, shortened: as §1
[18] = tested on: Pseudomonas aeruginosa; experiment: Antibacterial activity against Pseudomonas aeruginosa H4563 after 14 to 16 hrs by broth dilution method; format: functional
[19] = tested on: Pseudomonas aeruginosa; experiment: Antibacterial activity against Pseudomonas aeruginosa T5177 after 14 to 16 hrs by broth dilution method; format: functional; procedure, shortened: as §1
[20] = tested on: Pseudomonas aeruginosa; experiment: Antibacterial activity against Pseudomonas aeruginosa M22152 after 14 to 16 hrs by broth dilution method; format: functional; procedure, shortened: as §1
[21] = tested on: Pseudomonas aeruginosa; experiment: Antibacterial activity against Pseudomonas aeruginosa F4980 after 14 to 16 hrs by broth dilution method; format: functional; procedure, shortened: as §1
[22] = tested on: Pseudomonas aeruginosa; experiment: Antibacterial activity against Pseudomonas aeruginosa M38100A after 14 to 16 hrs by broth dilution method; format: functional
[23] = tested on: Escherichia coli; experiment: Antibacterial activity against Escherichia coli W4573 assessed as inhibition of AcrAB efflux pump after 14 to 16 hrs by broth dilution method; format: functional
[24] = tested on: Escherichia coli; experiment: Antibacterial activity against Escherichia coli N818 delta acrA mutant assessed as inhibition of AcrAB efflux pump after 14 to 16 hrs by broth dilution method; format: functional; procedure, shortened: as §1
[25] = tested on: Escherichia coli; experiment: Antibacterial activity against Escherichia coli N43 acrA mutant assessed as inhibition of AcrAB efflux pump after 14 to 16 hrs by broth dilution method; format: functional; procedure, shortened: as §1

Row | Compound | MIC [1] | MIC [2] | MIC [3] | MIC [4] | MIC [5] | MIC [6] | MIC [7] | also measured
1 | CC1(C)S[C@@H]2[C@H](NC(=O)[C@H](N)c3ccc(O)cc3)C(=O)N2[C@H]1C(=O)O [AMOXICILLIN] | 1 µg/mL | 16 µg/mL | 16 µg/mL | – | – | – | – | –
2 | CC(C)(O/N=C(\C(=O)N[C@@H]1C(=O)N2C(C(=O)[O-])=C(C[n+]3ccccc3)CS[C@H]12)c1csc(N)n1)C(=O)O [CEFTAZIDIME] | 8 µg/mL | 32 µg/mL | 512 µg/mL | – | – | – | – | –
3 | CN[C@@H]1[C@H](O)[C@H](NC)[C@H]2O[C@@]3(O)C(=O)C[C@@H](C)O[C@H]3O[C@@H]2[C@H]1O [SPECTINOMYCIN] | – | – | – | 32 µg/mL | 16 µg/mL | 16 µg/mL | 16 µg/mL | –
4 | O=C(Cc1cccs1)N[C@@H]1C(=O)N2C(C(=O)[O-])=C(C[n+]3ccccc3)CS[C@H]12 [CEPHALORIDINE] | < 0.06 µg/mL | 1 µg/mL | 16 µg/mL | 0.015 µg/mL | 8 µg/mL | 4 µg/mL | 4 µg/mL | –
5 | C[C@@H](O)[C@H]1C(=O)N2C(C(=O)O)=C(SCCNC=N)C[C@H]12 [IMIPENEM ANHYDROUS] | – | – | – | – | – | – | – | MIC [8]: 0.5 µg/mL (≈ 1.67 µM); MIC [9]: 32 µg/mL (≈ 107 µM); MIC [10]: 4 µg/mL (≈ 13.4 µM)
6 | CC1(C)S[C@@H]2[C@H](NC(=O)[C@H](N)c3ccccc3)C(=O)N2[C@H]1C(=O)O [AMPICILLIN] | 2 µg/mL | 128 µg/mL | 64 µg/mL | 4 µg/mL | 8 µg/mL | 4 µg/mL | 4 µg/mL | –
7 | Cc1onc(-c2ccccc2Cl)c1C(=O)N[C@@H]1C(=O)N2[C@@H]1SC(C)(C)[C@@H]2C(=O)O [CLOXACILLIN] | 0.12 µg/mL | 8 µg/mL | ≥ 512 µg/mL | – | – | – | – | –
8 | NCCCNCCCCNCCCN [SPERMINE] | 4 mM | 4 mM | 4 mM | 2 mM | 1 mM | > 16 mM | > 16 mM | –
9 | POLYMYXIN B | 64 µg/mL | 64 µg/mL | 128 µg/mL | – | 0.5 µg/mL | 0.25 µg/mL | 0.5 µg/mL | MIC ([4]; Salmonella enterica subsp. enterica serovar Typhimurium): 0.5 µg/mL; MIC [11]: 1 µg/mL; MIC [12]: 1 µg/mL; MIC [13]: 16 µg/mL; MIC [14]: 0.125 µg/mL; MIC [15]: 0.125 µg/mL; MIC [16]: 0.125 µg/mL; MIC [8]: 0.5 µg/mL; MIC [17]: 0.5 µg/mL; MIC [18]: 0.125 µg/mL; MIC [19]: 0.5 µg/mL; MIC [20]: 0.5 µg/mL; MIC [21]: 0.25 µg/mL; MIC [9]: 0.5 µg/mL; MIC [10]: 0.5 µg/mL; MIC [22]: < 0.06 µg/mL
10 | CO/N=C(\C(=O)N[C@@H]1C(=O)N2C(C(=O)O)=C(CSc3nc(=O)c(O)nn3C)CS[C@H]12)c1csc(N)n1 [CEFTRIAXONE] | 2 µg/mL | 4 µg/mL | > 1020 µg/mL | – | – | – | – | –
11 | CN(C)[C@@H]1C(O)=C(C(N)=O)C(=O)[C@@]2(O)C(O)=C3C(=O)c4c(O)cccc4[C@@](C)(O)[C@H]3C[C@@H]12 [TETRACYCLINE] | 0.12 µg/mL | 0.12 µg/mL | 32 µg/mL | 2 µg/mL | 8 µg/mL | 8 µg/mL | 2 µg/mL | MIC [23]: 2 µg/mL (≈ 4.5 µM); MIC [24]: 0.5 µg/mL (≈ 1.13 µM); MIC [25]: 0.5 µg/mL (≈ 1.13 µM)
12 | O=C(N[C@H](CO)[C@H](O)c1ccc([N+](=O)[O-])cc1)C(Cl)Cl [CHLORAMPHENICOL] | 8 µg/mL | 8 µg/mL | 8 µg/mL | 2 µg/mL | – | 32 µg/mL | 4 µg/mL | MIC [12]: 128 µg/mL (≈ 396 µM); MIC [15]: 32 µg/mL (≈ 99 µM); MIC [16]: 8 µg/mL (≈ 24.8 µM); MIC [23]: 8 µg/mL (≈ 24.8 µM); MIC [24]: 2 µg/mL (≈ 6.19 µM); MIC [17]: 32 µg/mL (≈ 99 µM); MIC [21]: 32 µg/mL (≈ 99 µM); MIC [25]: 2 µg/mL (≈ 6.19 µM); MIC [22]: 4 µg/mL (≈ 12.4 µM)
13 | O=C(O)c1cn(C2CC2)c2cc(N3CCNCC3)c(F)cc2c1=O [CIPROFLOXACIN] | 0.25 µg/mL | 1 µg/mL | 64 µg/mL | ≤ 0.03 µg/mL | ≤ 0.03 µg/mL | ≤ 0.03 µg/mL | ≤ 0.03 µg/mL | MIC [11]: 4 µg/mL (≈ 12.1 µM); MIC [13]: 32 µg/mL (≈ 96.6 µM); MIC [18]: 128 µg/mL (≈ 386 µM); MIC [20]: 4 µg/mL (≈ 12.1 µM); MIC [21]: 4 µg/mL (≈ 12.1 µM)
